Results on 25 molecules are retold here after ChEMBL document CHEMBL2321827, “Allopregnanolone and pregnanolone analogues modified in the C ring: synthesis and activity” (J Med Chem, 2013).

Holding throughout (assay type): cell-based
Test [1] can be described thus: Stimulation of [3H]flunitrazepam binding to GABA type A receptor in mouse primary cortical neurons after 30 mins by liquid scintillation counting analysis. The conditions noted are these: cerebral cortex neuron. The method in brief:
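Cortical neurons from E16 mouse embryos, cultured 7–9 days with FUdR/uridine against glia, then washed in HEPES buffer pH 7.3. Intact cells were incubated with 1.3–2.0 nM [3H]flunitrazepam and compound (1 nM–300 μM, ≥6 concentrations, triplicate, final DMSO 100 μM) for 30 min at 25 °C. Nonspecific binding used 20 μM diazepam. EC50 came from a sigmoid fit, mean ± sd, n = 2–4.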

Test [2] concerns Cerebral cortex neuron. Description: Stimulation of [3H]flunitrazepam binding to GABA type A receptor in mouse primary cortical neurons at 100 uM after 30 mins by liquid scintillation counting analysis relative to allopregnanolone. In short, it runs like this: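 Intact E16 mouse cortical neurons cultured 7–9 days, washed in HEPES pH 7.3, then incubated 30 min at 25 °C with 1.3–2.0 nM [3H]flunitrazepam and 100 μM compound in triplicate. Nonspecific binding was defined with 20 μM diazepam and radioactivity counted by scintillation. Binding increase is given as % of the maximal effect of 60 μM allopregnanolone, mean ± sd, n = 2–4.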

Test [3] deals with Cerebral cortex neuron. Description: Stimulation of [3H]flunitrazepam binding to GABA type A receptor in primary cortical neurons relative to allopregnanolone.

`CC(=O)[C@H]1CC[C@H]2[C@@H]3CC[C@@H]4C[C@H](O)CC[C@]4(C)[C@H]3[C@@H](C)C[C@]12C` displayed an EC50 in test [1] of 14 µM. Moreover, the Emax with Cerebral cortex neuron [2] was 71%.

`CC(=O)[C@H]1CC[C@H]2[C@@H]3CC[C@H]4C[C@H](N)CC[C@]4(C)[C@H]3CC[C@]12C` returned an Activity with Cerebral cortex neuron [3] of 56%.

Consider `CC(=O)[C@H]1CC[C@H]2[C@@H]3CC[C@H]4C[C@H](O)CC[C@]4(C)[C@H]3C[C@@H](N)[C@]12C`, for which the EC50 in test [1] is greater than 300 µM. The same molecule yielded an Emax with Cerebral cortex neuron [2] of 0%.

For the molecule `CC(=O)[C@H]1CC[C@H]2[C@@H]3CC[C@H]4C[C@H](O)CC[C@]4(C)[C@H]3[C@@H]3O[C@@H]3[C@]12C`, the EC50 in test [1] is greater than 300 µM. In the test with Cerebral cortex neuron [2], this molecule registered an Emax of 9%.

In the case of `C#C[C@]1(O)C[C@]2(C)[C@@H](C(C)=O)CC[C@H]2[C@@H]2CC[C@H]3C[C@H](O)CC[C@]3(C)[C@H]21`, the response in test [1] was half-maximal at 32 µM (EC50). Moreover, the Emax in the test on Cerebral cortex neuron [2] is 87%.

In test [1], `CC(=O)[C@H]1CC[C@H]2[C@@H]3CC[C@H]4C[C@H](O)CC[C@]4(C)[C@H]3C(=O)C[C@]12C` [ALFAXALONE] yielded an EC50 of 4.6 µM. This molecule also showed an Emax with Cerebral cortex neuron [2] of 92%.

Take `CC(=O)[C@H]1CC[C@H]2[C@@H]3CC[C@@H]4C[C@H](O)CC[C@]4(C)[C@H]3[C@H](O)C[C@]12C`: it took 71 µM to reach a half-maximal effect in test [1] (EC50). Further, the maximum response (Emax) with Cerebral cortex neuron [2] was determined as 43%.

Molecule `C=C1C[C@]2(C)[C@@H](C(C)=O)CC[C@H]2[C@@H]2CC[C@@H]3C[C@H](O)CC[C@]3(C)[C@@H]12` showed an EC50 in test [1] of 37.5 µM. Besides, the Emax in the test with Cerebral cortex neuron [2] amounted to 28%.

In test [1], `CC(=O)[C@H]1CC[C@H]2[C@@H]3CC[C@H]4C[C@H](O)CC[C@]4(C)[C@H]3C[C@@H](O)[C@]12C` came in with an EC50 of 173 µM. In the test on Cerebral cortex neuron [2], this molecule registered an Emax of 28%.

Take `CC(=O)[C@H]1CC[C@H]2[C@@H]3CC[C@H]4C[C@H](O)CC[C@]4(C)[C@H]3[C@H](O)C[C@]12C`: in test [1], the EC50 is greater than 300 µM. Also, the Emax in the test with Cerebral cortex neuron [2] stood at 28%.

In test [1], `C#C[C@]1(O)C[C@]2(C)[C@@H](C(C)=O)CC[C@H]2[C@@H]2CC[C@@H]3C[C@H](O)CC[C@]3(C)[C@H]21` came in with an EC50 of 14 µM. Besides, in the test on Cerebral cortex neuron [2], the Emax amounted to 91%.

In turn, `CC(=O)[C@H]1CC[C@H]2[C@@H]3CC[C@H]4C[C@H](O)CC[C@]4(C)[C@H]3C=C[C@]12C` registered an EC50 in test [1] of 7.4 µM. Besides, the Emax in the test with Cerebral cortex neuron [2] was 67%.

As to `C=C1C[C@]2(C)[C@@H](C(C)=O)CC[C@H]2[C@@H]2CC[C@H]3C[C@H](O)CC[C@]3(C)[C@@H]12`, the EC50 in test [1] is 1.2 µM. In the test on Cerebral cortex neuron [2], this molecule yielded an Emax of 102%.

For the molecule `CC(=O)[C@H]1CC[C@H]2[C@@H]3CC[C@H]4C[C@H](O)CC[C@]4(C)[C@H]3[C@@H](O)C[C@]12C`, the EC50 in test [1] is 32 µM. Moreover, in the test on Cerebral cortex neuron [2], the Emax is 117%.

`CC(=O)[C@H]1CC[C@H]2[C@@H]3CC[C@@H]4C[C@H](O)CC[C@]4(C)[C@H]3C(=O)C[C@]12C` [RENANOLONE] returned an EC50 in test [1] of 94 µM. The Emax in the test on Cerebral cortex neuron [2] amounted to 42%.

`CC(=O)[C@H]1CC[C@H]2[C@@H]3CC[C@@H]4C[C@@](O)(C#Cc5ccccc5)CC[C@]4(C)[C@H]3[C@](O)(C#Cc3ccccc3)C[C@]12C` came in with an EC50 in test [1] greater than 100 µM. Also, the Emax in the test with Cerebral cortex neuron [2] came out at 0%.

The molecule `CC(=O)[C@H]1CC[C@H]2[C@@H]3CC[C@H]4C[C@H](O)CC[C@]4(C)[C@H]3[C@H](N)C[C@]12C` displayed an EC50 in test [1] of 154 µM. In the test with Cerebral cortex neuron [2], the Emax is 45%.

As to `CC(=O)N[C@@H]1C[C@H]2[C@@H](CC[C@H]3C[C@H](O)CC[C@@]32C)[C@@H]2CC[C@H](C(C)=O)[C@@]12C`, the EC50 in test [1] is greater than 100 µM. In addition, the Emax in the test on Cerebral cortex neuron [2] was determined as 0%.

In test [1], `CC(=O)[C@H]1CC[C@H]2[C@@H]3CC[C@@H]4C[C@H](O)CC[C@]4(C)[C@H]3[C@@H](O)C[C@]12C` yielded an EC50 greater than 300 µM. In the test on Cerebral cortex neuron [2], the Emax stood at 25%.

With `CC(=O)[C@H]1CC[C@H]2[C@@H]3CC[C@H]4C[C@H](O)CC[C@]4(C)[C@H]3[C@@H](N)C[C@]12C`, the EC50 in test [1] stood at 5.9 µM. In addition, in the test on Cerebral cortex neuron [2], the Emax stood at 140%.

With `CC(=O)[C@H]1CC[C@H]2[C@@H]3CC[C@H]4C[C@H](O)CC[C@]4(C)[C@H]3C[C@H](O)[C@]12C`, the EC50 in test [1] is 46 µM. Besides, the Emax with Cerebral cortex neuron [2] was found to be 60%.

The molecule `C#C[C@@]1(O)CC[C@@]2(C)[C@H](CC[C@H]3[C@@H]4CC[C@H](C(C)=O)[C@@]4(C)C[C@@](O)(C#C)[C@@H]32)C1` yielded an EC50 in test [1] of 75 µM. Also, the Emax in the test with Cerebral cortex neuron [2] came to 61%.

The molecule `CC(=O)[C@H]1CC[C@H]2[C@@H]3CC[C@@H]4C[C@H](O)CC[C@]4(C)C3=C(C)C[C@]12C` gave an EC50 in test [1] of 3 µM. Moreover, the maximal effect (Emax) with Cerebral cortex neuron [2] was found to be 97%.

In test [1], `CC(=O)[C@H]1CC[C@H]2[C@@H]3CC[C@H]4C[C@H](O)CC[C@]4(C)[C@H]3[C@@H](C)C[C@]12C` displayed an EC50 of 8 µM. The molecule also showed an Emax in the test with Cerebral cortex neuron [2] of 97%.

In turn, `CC(=O)[C@H]1CC[C@H]2[C@@H]3CC[C@@H]4C[C@H](O)CC[C@]4(C)[C@H]3[C@](O)(C#Cc3ccccc3)C[C@]12C` returned an EC50 in test [1] of 1.2 µM. Besides, the Emax with Cerebral cortex neuron [2] was determined as 116%.
